Assays:
[1] = Steady-state plasma pharmacokinetics of LCZ696 analytes; type: in vivo, human; details: for T1/2, mean (SD): LCZ696 200 mg bid (Day 21), patients with stable HF; for Exposure in patients with HF higher than in healthy subjects: LCZ696 200 mg bid, healthy-subject exposure from ref 20; for Dose proportionality of Cmax and AUC0-12 h: between LCZ696 100- and 200-mg doses; for Tmax / AUC(0-t) / Cmax: human, plasma
plasma cGMP = test: Plasma cGMP; type: in vivo, human; details: for Plasma cGMP, ratio-to-baseline (95% CI): geometric mean ratio; for Plasma cGMP, predose: geometric mean
plasma ANP = test: Plasma ANP; type: in vivo, human; details: for Plasma ANP, ratio-to-baseline (95% CI): geometric mean ratio; for Plasma ANP, predose: geometric mean
urine cGMP = test: Urine cGMP; type: in vivo, human; details: for Urine cGMP, ratio-to-baseline (95% CI): geometric mean ratio; for Urine cGMP: geometric mean
urine ANP = test: Urine ANP; type: in vivo, human; details: for Urine ANP, ratio-to-baseline (95% CI): geometric mean ratio; for Urine ANP: geometric mean
[2] = system: plasma renin concentration (PRC); test: Plasma renin concentration; type: in vivo, human; details: for PRC, ratio-to-baseline (95% CI): geometric mean ratio; for PRC, predose: geometric mean
Summary of the method: (§1)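 Chronic HF patients (NYHA II–IV, LVEF ≤40%), domiciled on a fixed 3 g sodium/5 g potassium diet. ACEI/ARB stopped over a 24-h run-in. Oral test compound given 100 mg bid for 7 days, then 200 mg bid for 14 days. Plasma drawn at baseline, predose, and 4, 12, 16, 24 h post-dose on Days 7 and 21. Geometric means; ratio-to-baseline with 95% CI by paired t-test on log data.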

[3] = system: plasma renin activity (PRA); test: Plasma renin activity; type: in vivo, human; details: for PRA, ratio-to-baseline (95% CI): geometric mean ratio; for PRA, predose: geometric mean
Summary of the method: as §1

plasma aldosterone = test: Plasma aldosterone; type: in vivo, human
Summary of the method: as §1

[4] = system: plasma endothelin-1 (ET-1); test: Plasma endothelin-1; type: in vivo, human
Summary of the method: as §1

plasma NT-proBNP = test: Plasma NT-proBNP; type: in vivo, human
Summary of the method: as §1

urinary NT-proBNP = test: Urinary NT-proBNP; type: in vivo, human
Summary of the method: (§2)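 Same patients, diet and oral dosing schedule. Urine collected over 24 h as two 12-h fractions (8:00–20:00, 20:00–8:00) at baseline, Day 7 and Day 21. Volume recorded; sodium, potassium and creatinine measured by standard laboratory methods, NT-proBNP by Elecsys immunoassay. Geometric means calculated; ratio-to-baseline by paired t-test on log-transformed data.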

[5] = Urinary sodium, potassium and creatinine excretion; type: in vivo, human; details: either treatment period (100 and 200 mg bid)
Summary of the method: as §2

[6] = Safety and tolerability: adverse events; type: in vivo, human
Summary of the method: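 Open-label study in HFrEF patients: 24-h run-in with ACEI/ARB stopped and other HF drugs kept, then oral test compound 100 mg bid for 7 days and 200 mg bid for 14 days. Patients domiciled on a standardized diet of 3 g sodium and 5 g potassium daily. Monitoring by ECG, vital signs, and electrolyte, renal and hepatic panels. Safety set comprised all patients dosed at least once.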

[7] = patients with HFrEF, PARADIGM-HF; cited from earlier work
[8] = Day 21 (LCZ696 200 mg bid), N=27
[9] = Day 7 (LCZ696 100 mg bid), N=30
[10] = Day 21, predose, LCZ696 200 mg bid for 14 days

C[C@H](C[C@@H](Cc1ccc(-c2ccccc2)cc1)NC(=O)CCC(=O)O)C(=O)O [LBQ657]
T1/2, mean (SD) ([1]; oral): 18.4 (6.8) h
Exposure in patients with HF higher than in healthy subjects [1]: ~110%
Dose proportionality of Cmax and AUC0-12 h [1]: approximately dose‐proportional
Tmax ([1]; oral, 200 mg): ≤ 2.5 h
AUC(0-t) ([1]; po, 100 mg): 82600 ng·h/mL
Cmax ([1]; po, 100 mg): 9100 ng/mL
Tmax ([1]; po, 100 mg): 2.5 h
AUC(0-t) ([1]; po, 200 mg): 147000 ng·h/mL
Cmax ([1]; po, 200 mg): 16300 ng/mL
Tmax ([1]; po, 200 mg): 2 h

CCCCC(=O)N(Cc1ccc(-c2ccccc2-c2nnn[nH]2)cc1)[C@H](C(=O)O)C(C)C [Valsartan, valsartan, reference compound]
T1/2, mean (SD) ([1]; oral): 13.7 (5.0) h
Exposure in patients with HF higher than in healthy subjects [1]: ~132%
Dose proportionality of Cmax and AUC0-12 h [1]: less than dose‐proportional
Tmax ([1]; oral, 200 mg): ≤ 2 h
AUC(0-t) ([1]; po, 100 mg): 25900 ng·h/mL
Cmax ([1]; po, 100 mg): 3810 ng/mL
Tmax ([1]; po, 100 mg): 2 h
AUC(0-t) ([1]; po, 200 mg): 38800 ng·h/mL
Cmax ([1]; po, 200 mg): 6040 ng/mL
Tmax ([1]; po, 200 mg): 2 h

CCOC(=O)[C@H](C)C[C@@H](Cc1ccc(-c2ccccc2)cc1)NC(=O)CCC(=O)O [Sacubitril, sacubitril]
T1/2, mean (SD) ([1]; oral): 3.9 (3.6) h
Exposure in patients with HF higher than in healthy subjects [1]: approximately 55%
Dose proportionality of Cmax and AUC0-12 h [1]: approximately dose‐proportional
Tmax ([1]; oral, 200 mg): ≤ 0.5 h
AUC(0-t) ([1]; po, 100 mg): 1540 ng·h/mL
Cmax ([1]; po, 100 mg): 1230 ng/mL
Tmax ([1]; po, 100 mg): 0.5 h
AUC(0-t) ([1]; po, 200 mg): 3150 ng·h/mL
Cmax ([1]; po, 200 mg): 2410 ng/mL
Tmax ([1]; po, 200 mg): 0.5 h

Sacubitril/valsartan [LCZ696]
Plasma cGMP, ratio-to-baseline (95% CI) (plasma cGMP; Day 7 (LCZ696 100 mg bid)): 1.24 (1.06–1.45) P = 0.008
Plasma cGMP, predose (plasma cGMP; Day 7 (LCZ696 100 mg bid), N=30, patients with HFrEF): 13.83 nmol/L
Plasma cGMP, ratio-to-baseline (95% CI) (plasma cGMP; Day 21 (LCZ696 200 mg bid)): 1.38 (1.16–1.65) P < 0.001
Plasma cGMP, predose (plasma cGMP; [8]): 15.07 nmol/L
Plasma ANP, ratio-to-baseline (95% CI) (plasma ANP; Day 7 (LCZ696 100 mg bid)): 0.92 (0.80–1.05) P = 0.223
Plasma ANP, predose (plasma ANP; [9]): 105.20 pg/mL
Plasma ANP, ratio-to-baseline (95% CI) (plasma ANP; Day 21 (LCZ696 200 mg bid)): 1.00 (0.80–1.26) P = 0.986
Plasma ANP, predose (plasma ANP; [8]): 110.83 pg/mL
Plasma ANP versus baseline (plasma ANP; either treatment period (100 and 200 mg bid)): not significantly different from baseline
Urine cGMP, ratio-to-baseline (95% CI) (urine cGMP; Day 7 (LCZ696 100 mg bid)): 1.17 (0.97–1.40) P = 0.090
Urine cGMP (urine cGMP; [9]): 1096.09 nmol
Urine cGMP, ratio-to-baseline (95% CI) (urine cGMP; Day 21 (LCZ696 200 mg bid)): 1.22 (1.01–1.47) P = 0.040
Urine cGMP (urine cGMP; [8]): 1180.57 nmol
Urine ANP, ratio-to-baseline (95% CI) (urine ANP; Day 7 (LCZ696 100 mg bid)): 1.69 (1.40–2.03) P < 0.001
Urine ANP (urine ANP; [9]): 353.42 ng
Urine ANP, ratio-to-baseline (95% CI) (urine ANP; Day 21 (LCZ696 200 mg bid)): 1.82 (1.54–2.17) P < 0.001
Urine ANP (urine ANP; [8]): 378.48 ng
PRC, ratio-to-baseline (95% CI) ([2]; Day 7 (LCZ696 100 mg bid)): 4.30 (2.78–6.64) P < 0.001
PRC, predose [2, 9]: 42.64 pg/mL
PRC, ratio-to-baseline (95% CI) ([2]; Day 21 (LCZ696 200 mg bid)): 3.50 (2.13–5.76) P < 0.001
PRC, predose [2, 8]: 34.11 pg/mL
PRA, ratio-to-baseline (95% CI) ([3]; Day 7 (LCZ696 100 mg bid)): 3.94 (2.27–6.87) P < 0.001
PRA, predose ([3]; Day 7 (LCZ696 100 mg bid), 29 patients): 2.70 ng/mL/h
PRA, ratio-to-baseline (95% CI) ([3]; Day 21 (LCZ696 200 mg bid)): 2.27 (1.20–4.32) P = 0.014
PRA, predose ([3]; Day 21 (LCZ696 200 mg bid), 26 patients): 1.64 ng/mL/h
Predose plasma aldosterone level compared with baseline (plasma aldosterone; Day 7 (LCZ696 100 mg bid)): trend toward a reduction
Decrease in plasma aldosterone levels (plasma aldosterone; Day 21): 21%
Plasma aldosterone, ratio-to-baseline [95% CI] (plasma aldosterone; [10]): 0.79 [0.65–0.95]
Predose plasma ET-1 level compared with baseline ([4]; Day 7 (LCZ696 100 mg bid)): trend toward a reduction
Plasma ET-1, ratio-to-baseline [95% CI] [4, 10]: 0.80 [0.71–0.91]
Plasma NT-proBNP, ratio-to-baseline [95% CI] (plasma NT-proBNP; Day 7 (LCZ696 100 mg bid)): 0.53 [0.45–0.62]
Plasma NT-proBNP, ratio-to-baseline [95% CI] (plasma NT-proBNP; Day 21 (LCZ696 200 mg bid)): 0.56 [0.45–0.70]
Urinary NT-proBNP, ratio-to-baseline (urinary NT-proBNP; after LCZ696 100 mg bid for 7 days): 0.68
Urinary NT-proBNP, ratio-to-baseline (urinary NT-proBNP; after LCZ696 200 mg bid for 14 days): 0.74
Change in mean urinary sodium, potassium, and creatinine excretion [5]: No statistically significant changes
Dose relation of the frequency of AEs ([6]; 100 vs 200 mg bid): not dose related
Deaths or serious AEs during the study ([6]; LCZ696 100 mg bid 7 days then 200 mg bid 14 days, 30 patients): No deaths or serious AEs occurred
Subjects with AE ([6]; LCZ696 100 mg bid (N=30), 7-day titration period): 16 (53.3%) n (%)
Overall tolerability ([6]; LCZ696 100 mg bid for 7 days and 200 mg bid for 14 days): well tolerated
Subjects with AE ([6]; LCZ696 200 mg bid (N=30), 14-day treatment period): 15 (50.0%) n (%)
Subjects with AE ([6]; Total (N=30)): 21 (70.0%) n (%)
Patients who completed the study treatment as per protocol ([6]; of 30 patients): 27 (90%) n (%)
Hypotension reported as an AE ([6]; whole study): not reported
Reduction of CV and all-cause mortality and HF hospitalizations versus enalapril [7]: superior
